Test results taken from ChEMBL document CHEMBL4014350, “Alkoxyurea-Based Histone Deacetylase Inhibitors Increase Cisplatin Potency in Chemoresistant Cancer Cell Lines” (J Med Chem, 2017).

Legend:
A2780 = assay: Antiproliferative activity against human A2780 cells measured after 72 hrs by MTT assay; assay type: functional, cell-based; conditions: A2780, 72 h
CAL-27 [1] = assay: Antiproliferative activity against human CAL27 cells measured after 72 hrs by MTT assay; assay type: functional, cell-based; conditions: CAL-27, 72 h
A2780cisR = assay: Antiproliferative activity against human A2780cisR cells measured after 72 hrs by MTT assay; assay type: functional, cell-based
[2] = Antiproliferative activity against human Med8A cells after 72 hrs by Celltiter-Glo assay; assay type: functional, cell-based
ONS-76 = assay: Antiproliferative activity against human ONS76 cells after 72 hrs by Celltiter-Glo assay; assay type: functional, cell-based; conditions: ONS-76, 72 h
[3] = Inhibition of HDAC in human A2780 cells using Boc-Lys(epsilon-Ac)-AMC as substrate preincubated for 18 hrs followed by substrate addition measured after 3 hrs by fluorescence assay; assay type: cell-based
Histone deacetylase 1 = Histone deacetylase 1 (Homo sapiens, UniProt Q13547); assay: Inhibition of recombinant full length human C-terminal FLAG/His-tagged HDAC1 expressed in baculovirus infected sf9 cells using Z-(Ac)Lys-AMC as substrate measured after 90 mins by fluorescence assay
Histone deacetylase 4 = Histone deacetylase 4 (Homo sapiens, UniProt P56524); assay: Inhibition of recombinant human N-terminal GST-tagged/C-terminal His-tagged HDAC4 expressed in insect cells using Boc-K(Ac)-AMC as substrate by fluorescence assay
CAL-27 [4] = assay: Potentiation of 0.316 uM cisplatin-induced cytotoxicity against human CAL27 cells assessed as decrease in cell viability by measuring combination index at 600 uM preincubated for 48 hrs followed by cisplatin treatment measured after 72 hrs by MTT assay; assay type: functional; conditions: in the assay text read “at 600 nM” for “at 600 uM”
Summary of the method: (§1)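 Cal27 and cisplatin-resistant Cal27CisR cells were preincubated with the HDAC inhibitor for 48 h, then given cisplatin in combination. Viability was read by MTT after 72 h. The combination index was computed by the Chou–Talalay method: CI > 1 is antagonism, CI = 1 is additive, and CI < 0.9 is synergism. Points with fraction affected below 0.20 were flagged.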

CAL-27 [5] = assay: Potentiation of 0.5 uM cisplatin-induced cytotoxicity against human CAL27 cells assessed as decrease in cell viability measuring combination index at 600 uM preincubated for 48 hrs followed by cisplatin treatment measured after 72 hrs by MTT assay; assay type: functional; conditions: in the assay text read “at 600 nM” for “at 600 uM”; summary of the method: as §1
CAL-27 [6] = assay: Potentiation of 1 uM cisplatin-induced cytotoxicity against human CAL27 cells assessed as decrease in cell viability by measuring combination index at 700 uM preincubated for 48 hrs followed by cisplatin treatment measured after 72 hrs by MTT assay; assay type: functional
Summary of the method: (§2)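 HDAC inhibitor was added 48 h before cisplatin, then cells were exposed to cisplatin for 72 h and viability was read by MTT assay. Combination index was computed by the Chou–Talalay method: CI > 1 is antagonism, CI = 1 additive, CI < 0.9 synergism. Points with fraction affected below 0.20 were flagged.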

CAL-27 [7] = assay: Potentiation of 1 uM cisplatin-induced cytotoxicity against human CAL27 cells assessed as decrease in cell viability by measuring combination index at 800 uM preincubated for 48 hrs followed by cisplatin treatment measured after 72 hrs by MTT assay; assay type: functional; summary of the method: as §2
CAL-27 [8] = assay: Potentiation of 2 uM cisplatin-induced cytotoxicity against human CAL27 cells assessed as decrease in cell viability by measuring combination index at 600 uM preincubated for 48 hrs followed by cisplatin treatment measured after 72 hrs by MTT assay; assay type: functional; conditions: in the assay text read “at 600 nM” for “at 600 uM”; summary of the method: as §2
CAL-27 [9] = assay: Potentiation of 5 uM cisplatin-induced cytotoxicity against human CAL27 cells assessed as decrease in cell viability by measuring combination index at 600 uM preincubated for 48 hrs followed by cisplatin treatment measured after 72 hrs by MTT assay; assay type: functional; conditions: in the assay text read “at 600 nM” for “at 600 uM”; summary of the method: as §2
CAL-27 [10] = assay: Potentiation of 5 uM cisplatin-induced cytotoxicity against human CAL27 cells assessed as decrease in cell viability by measuring combination index at 700 uM preincubated for 48 hrs followed by cisplatin treatment measured after 72 hrs by MTT assay; assay type: functional; conditions: in the assay text read “at 700 nM” for “at 700 uM”; summary of the method: as §2
[11] = biological target: T1, Histone deacetylase 1/6 (Homo sapiens) (UniProt Q13547+Q9UBN7); assay: Inhibition of HDAC1/HDAC6 in human Cal27CisR cells assessed as potentiation of 1 uM cisplatin-induced cytotoxicity by measuring combination index at 800 uM preincubated for 48 hrs followed by cisplatin treatment measured after 72 hrs by MTT assay; assay type: cell-based
Summary of the method: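 Cal27CisR cells preincubated 48 h with the HDAC inhibitor, then exposed to cisplatin for 72 h. Viability read by MTT. Combination index calculated by the Chou–Talalay method: CI > 1 antagonism, CI = 1 additive, CI < 0.9 synergism. Points with fraction affected below 0.20 are flagged. Values are the mean of three experiments.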

[12] = biological target: T1, Histone deacetylase 1/6 (Homo sapiens); assay: Inhibition of HDAC1/HDAC6 in human Cal27CisR cells assessed as potentiation of 5 uM cisplatin-induced cytotoxicity by measuring combination index at 600 uM preincubated for 48 hrs followed by cisplatin treatment measured after 72 hrs by MTT assay; assay type: cell-based; summary of the method: as §1
[13] = biological target: T1, Histone deacetylase 1/6 (Homo sapiens); assay: Inhibition of HDAC1/HDAC6 in human Cal27CisR cells assessed as potentiation of 5 uM cisplatin-induced cytotoxicity by measuring combination index at 800 uM preincubated for 48 hrs followed by cisplatin treatment measured after 72 hrs by MTT assay; assay type: cell-based; summary of the method: as §1
Homo sapiens = organism: Homo sapiens; assay: Selectivity ratio of IC50 for HDAC in human A2780 cells to IC50 for HDAC in human A2780CisR cells; assay type: cell-based
[14] = biological target: T1, Histone deacetylase 1/6 (Homo sapiens); assay: Inhibition of HDAC1/HDAC6 in human Cal27CisR cells assessed as potentiation of 1 uM cisplatin-induced cytotoxicity by measuring combination index at 500 nM preincubated for 48 hrs followed by cisplatin treatment measured after 72 hrs by MTT assay
[15] = biological target: T1, Histone deacetylase 1/6 (Homo sapiens); assay: Inhibition of HDAC1/HDAC6 in human Cal27CisR cells assessed as potentiation of 10 uM cisplatin-induced cytotoxicity by measuring combination index at 700 nM preincubated for 48 hrs followed by cisplatin treatment measured after 72 hrs by MTT assay
[16] = biological target: T1, Histone deacetylase 1/6 (Homo sapiens); assay: Inhibition of HDAC1/HDAC6 in human Cal27CisR cells assessed as potentiation of 20 uM cisplatin-induced cytotoxicity by measuring combination index at 600 nM preincubated for 48 hrs followed by cisplatin treatment measured after 72 hrs by MTT assay
[17] = biological target: T1, Histone deacetylase 1/6 (Homo sapiens); assay: Inhibition of HDAC1/HDAC6 in human Cal27CisR cells assessed as potentiation of 20 uM cisplatin-induced cytotoxicity by measuring combination index at 700 nM preincubated for 48 hrs followed by cisplatin treatment measured after 72 hrs by MTT assay

T1 sequence (Q13547 whole entry, looked up): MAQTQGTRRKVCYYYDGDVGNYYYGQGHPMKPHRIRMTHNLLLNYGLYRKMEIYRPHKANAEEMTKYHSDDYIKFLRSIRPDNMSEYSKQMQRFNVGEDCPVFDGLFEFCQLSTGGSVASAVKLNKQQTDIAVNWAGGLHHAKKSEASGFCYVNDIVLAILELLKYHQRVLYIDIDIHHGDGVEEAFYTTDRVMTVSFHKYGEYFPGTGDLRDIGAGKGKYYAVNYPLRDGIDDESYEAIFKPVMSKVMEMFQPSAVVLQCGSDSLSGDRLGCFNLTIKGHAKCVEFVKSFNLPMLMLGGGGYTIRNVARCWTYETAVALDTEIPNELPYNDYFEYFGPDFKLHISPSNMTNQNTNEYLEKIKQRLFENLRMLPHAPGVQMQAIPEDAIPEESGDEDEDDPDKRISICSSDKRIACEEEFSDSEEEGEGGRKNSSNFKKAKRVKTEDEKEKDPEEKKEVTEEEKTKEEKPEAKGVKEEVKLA
T1 sequence (Q9UBN7 whole entry, looked up): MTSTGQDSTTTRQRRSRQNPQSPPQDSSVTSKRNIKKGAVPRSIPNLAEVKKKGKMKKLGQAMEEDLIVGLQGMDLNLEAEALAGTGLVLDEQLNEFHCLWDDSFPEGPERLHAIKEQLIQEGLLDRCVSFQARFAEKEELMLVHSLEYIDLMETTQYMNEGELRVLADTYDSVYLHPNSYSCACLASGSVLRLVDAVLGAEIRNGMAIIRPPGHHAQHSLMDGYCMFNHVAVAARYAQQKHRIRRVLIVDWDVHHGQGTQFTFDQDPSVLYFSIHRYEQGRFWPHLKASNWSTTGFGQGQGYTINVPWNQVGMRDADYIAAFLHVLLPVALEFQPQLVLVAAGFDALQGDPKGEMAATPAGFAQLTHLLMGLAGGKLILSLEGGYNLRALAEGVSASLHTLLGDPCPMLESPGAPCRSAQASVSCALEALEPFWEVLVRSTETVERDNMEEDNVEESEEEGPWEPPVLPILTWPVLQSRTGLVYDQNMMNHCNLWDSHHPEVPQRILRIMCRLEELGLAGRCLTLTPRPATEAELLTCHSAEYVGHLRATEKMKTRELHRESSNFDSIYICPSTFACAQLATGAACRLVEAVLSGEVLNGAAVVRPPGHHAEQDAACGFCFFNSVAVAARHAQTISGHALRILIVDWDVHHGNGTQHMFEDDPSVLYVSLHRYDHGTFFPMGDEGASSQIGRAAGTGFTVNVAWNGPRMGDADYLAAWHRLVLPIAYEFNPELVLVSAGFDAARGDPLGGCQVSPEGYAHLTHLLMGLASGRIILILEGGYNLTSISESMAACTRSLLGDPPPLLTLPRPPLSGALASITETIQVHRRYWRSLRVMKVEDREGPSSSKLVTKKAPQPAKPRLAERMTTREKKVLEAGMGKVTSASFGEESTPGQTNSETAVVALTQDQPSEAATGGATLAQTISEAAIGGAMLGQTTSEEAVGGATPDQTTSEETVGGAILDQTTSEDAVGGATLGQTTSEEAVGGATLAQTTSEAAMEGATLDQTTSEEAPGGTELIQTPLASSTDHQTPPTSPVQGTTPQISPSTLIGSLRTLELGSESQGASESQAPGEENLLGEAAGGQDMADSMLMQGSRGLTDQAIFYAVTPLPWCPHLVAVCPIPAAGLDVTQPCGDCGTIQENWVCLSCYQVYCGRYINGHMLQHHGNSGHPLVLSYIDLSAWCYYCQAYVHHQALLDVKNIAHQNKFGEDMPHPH
Chain of Histone deacetylase 1 (Q13547 whole entry): as the sequence (Q13547 whole entry, looked up) above
Chain of Histone deacetylase 4 (P56524 whole entry): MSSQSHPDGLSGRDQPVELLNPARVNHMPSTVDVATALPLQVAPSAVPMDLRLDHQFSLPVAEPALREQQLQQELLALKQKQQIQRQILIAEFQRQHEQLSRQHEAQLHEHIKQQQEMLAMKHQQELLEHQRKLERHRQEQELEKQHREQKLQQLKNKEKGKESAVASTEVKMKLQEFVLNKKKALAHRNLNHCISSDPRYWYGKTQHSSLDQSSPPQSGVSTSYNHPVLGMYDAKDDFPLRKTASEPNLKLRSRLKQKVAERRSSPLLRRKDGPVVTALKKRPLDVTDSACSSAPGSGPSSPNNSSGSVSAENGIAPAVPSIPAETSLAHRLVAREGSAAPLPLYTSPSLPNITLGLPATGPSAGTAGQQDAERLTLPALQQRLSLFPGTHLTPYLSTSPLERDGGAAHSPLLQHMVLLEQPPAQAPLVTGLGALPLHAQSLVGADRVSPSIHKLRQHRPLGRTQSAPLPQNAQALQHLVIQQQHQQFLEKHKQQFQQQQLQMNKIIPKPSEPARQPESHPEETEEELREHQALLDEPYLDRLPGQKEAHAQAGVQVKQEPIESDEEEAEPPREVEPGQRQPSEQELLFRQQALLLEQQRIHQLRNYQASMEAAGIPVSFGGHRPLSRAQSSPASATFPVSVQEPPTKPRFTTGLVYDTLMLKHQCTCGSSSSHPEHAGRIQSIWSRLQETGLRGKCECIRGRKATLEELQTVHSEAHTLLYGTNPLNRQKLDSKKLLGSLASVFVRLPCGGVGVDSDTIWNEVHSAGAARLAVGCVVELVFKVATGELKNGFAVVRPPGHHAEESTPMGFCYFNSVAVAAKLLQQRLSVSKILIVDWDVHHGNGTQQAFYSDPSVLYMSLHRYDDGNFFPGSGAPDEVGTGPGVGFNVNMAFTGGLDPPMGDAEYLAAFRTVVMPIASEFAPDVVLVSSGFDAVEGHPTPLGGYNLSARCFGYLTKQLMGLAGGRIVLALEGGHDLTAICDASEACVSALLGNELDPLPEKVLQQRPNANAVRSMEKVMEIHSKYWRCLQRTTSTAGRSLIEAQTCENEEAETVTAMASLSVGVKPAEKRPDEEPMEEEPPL

Row | IC50 (A2780) | IC50 (A2780cisR) | IC50 [3] | IC50 (Histone deacetylase 1) | IC50 (Histone deacetylase 4) | Structure (SMILES) | IC50 (CAL-27 [1]) | IC50 [2] | IC50 (ONS-76) | CI (CAL-27 [4]) | CI (CAL-27 [5]) | CI (CAL-27 [6]) | CI (CAL-27 [7]) | CI (CAL-27 [8]) | CI (CAL-27 [9]) | CI (CAL-27 [10]) | CI [11] | CI [12] | CI [13] | Ratio IC50 (Homo sapiens) | CI [14] | also measured
1 | 800 nM | 400 nM | 1700 nM | 43.2 nM | > 10000 nM | COc1cc(NC(=O)NOCCCCCC(=O)NO)c2nc(OC)cc(C)c2c1 | 1000 nM | 590 nM | 650 nM | 0.71 | 0.66 | 0.61 | 0.69 | 0.49 | 0.49 | 0.64 | 0.65 | 0.2 | 0.26 | 2 to 3.4 | 0.56 | CI [15]: 0.2; CI [16]: 0.19; CI [17]: 0.21
2 | 1200 nM | 400 nM | 1000 nM | 51.9 nM | > 10000 nM | COc1cc(NC(=O)NOCCCCCC(=O)NO)c2ncccc2c1 | 900 nM | 1210 nM | 2670 nM | 0.79 | 0.77 | 0.63 | 0.56 | 0.37 | 0.34 | 0.32 | 0.81 | 0.6 | 0.37 | 2 to 3.4 | < 0.2 | CI [15]: 0.33; CI [16]: 0.37; CI [17]: 0.37
3 | 1100 nM | 300 nM | 900 nM | 77.3 nM | > 10000 nM | COc1cc(NC(=O)NOCCCCCC(=O)NO)c2nccc(C)c2c1 | 600 nM | 600 nM | 590 nM | 0.93 | 0.58 | 0.43 | 0.41 | 0.26 | 0.33 | 0.41 | 1.09 | 0.25 | 0.23 | 2 to 3.4 | < 0.2 | CI [15]: 0.21; CI [16]: 0.21; CI [17]: 0.25
